Ecoli tolC = growth inhibitors of E. coli BW25113 tolC mutant | growth inhibition, % at 10 µM (by protocol) | OD615 | actives 2.2% (n = 65,000);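 active means growth inhibition at or above a cutoff equal to the mean over every tested compound plus 3 SD, cut at about 60% in these data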;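 further: growth measured after 20 h incubation at 37 °C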
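Material: E. coli BW25113 ΔtolC::kan, tolC deletion mutant strain. Measure: percent growth inhibition. Schedule: 37 °C, 20 h exposure. Doses: single-point testing at 10 µM. Signal: A615 absorbance measurement. Buffer or medium: kanamycin-containing LB broth (50 µg/mL).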
BAP1 inh = human BAP1 deubiquitinase inhibition. Q92560. recombinant BAP1, Ub-AMC hydrolysis fluorescence kinetic; stronger effect = lower value. calls only at 20 µM. actives 0.48% (n = 72,000);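 active means activity remaining at or below 50% of control, provided the compound also passes the data quality filters; inactive means the rest, including low values that fail the filters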;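 further: 100% = DMSO wells rate and 0% = substrate alone blank rate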
Target sequence (Q92560 whole entry, looked up): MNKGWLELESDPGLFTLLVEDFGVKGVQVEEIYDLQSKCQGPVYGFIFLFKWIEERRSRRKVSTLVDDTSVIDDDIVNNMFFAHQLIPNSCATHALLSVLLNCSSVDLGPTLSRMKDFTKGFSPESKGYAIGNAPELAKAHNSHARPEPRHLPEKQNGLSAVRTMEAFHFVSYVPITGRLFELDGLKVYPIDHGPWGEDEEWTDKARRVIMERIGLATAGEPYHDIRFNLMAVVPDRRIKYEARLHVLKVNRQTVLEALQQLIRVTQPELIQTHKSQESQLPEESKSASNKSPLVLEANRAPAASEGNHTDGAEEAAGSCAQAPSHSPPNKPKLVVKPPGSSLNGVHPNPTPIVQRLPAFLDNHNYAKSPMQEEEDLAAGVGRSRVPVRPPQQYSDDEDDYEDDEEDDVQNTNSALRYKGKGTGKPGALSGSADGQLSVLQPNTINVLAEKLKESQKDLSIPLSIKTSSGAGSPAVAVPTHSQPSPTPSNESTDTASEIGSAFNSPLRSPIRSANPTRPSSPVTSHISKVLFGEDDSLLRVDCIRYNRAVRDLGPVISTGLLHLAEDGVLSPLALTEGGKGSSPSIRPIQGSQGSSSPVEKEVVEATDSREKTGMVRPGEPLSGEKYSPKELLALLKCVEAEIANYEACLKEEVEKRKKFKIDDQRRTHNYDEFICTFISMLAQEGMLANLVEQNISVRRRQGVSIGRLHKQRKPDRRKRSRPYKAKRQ
Ecoli WT expand = growth inhibitors of E. coli BW25113 wild type; AID 710; OD600 absorbance; actives 0.15% (n = 98,000); growth inhibition, % at 100 µM;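 active means growth inhibition above about 50% at one test dose, limit read from the data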;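 further: growth measured after 20 h incubation at 37 °C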
M1 ag = agonists of M1 muscarinic receptor; CHO-M1 cells, Fluo-4 calcium fluorescence, agonist mode; stronger effect = higher value; AID 626; actives 3% (n = 64,000); B-score at 10 µM;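 active means fluorescence rise, raw or as B-score row- and column-corrected plate score, outside the 99.7% band of its plate's samples, either direction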
M1 antagonist = M1 muscarinic receptor (rat) antagonism; CHO-M1 cells, Fluo-4 calcium, ACh EC80 antagonist mode; stronger effect = lower value; P08482; actives 3.4% (n = 64,000); B-score at 10 µM; AID 628;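 active means calcium fluorescence response, raw or row-and-column corrected B-score, differing from the plate sample mean either way at a set confidence level, mostly lower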
Hsp90 block = displaces geldanamycin probe from tumor Hsp90 | inhibition, % at 30 µM | NCI-N417 lysate Hsp90, Cy3B-geldanamycin FP displacement | AID 429 | actives 0.35% (n = 64,000);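 active means inhibition above 50%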;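 further: 0% = tracer plus lysate wells and 100% = tracer alone without lysate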
M1 agonist conf = confirmation of rat M1 muscarinic receptor agonists; CHO-M1 cells, Fluo-4 calcium fluorescence, agonist mode; actives lie on both sides; shares compounds with M1 ag; AID 1488; actives 19% (n = 1,700); fluorescence change (max-min) at 10 µM;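 active means fluorescence change differs from the solvent-only DMSO control mean at a set confidence level in both duplicate runs; inconclusive means differs from solvent-only control mean in just one of two runs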;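 further: an EC20 dose of acetylcholine follows compound addition during the same imaging run; raw fluorescence intensity difference in instrument units with no normalization to controls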
M4 agonist ctr = rat M4 muscarinic agonism, M1 counter-screen. fluorescence change (max-min) at 10 µM. shares compounds with M1 ag. actives 9% (n = 1,700). CHO M4/Gqi5 cells, Fluo-4 calcium fluorescence, agonist mode; actives lie on both sides;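 active means fluorescence change differing from the plate's solvent-only control wells at 99.7% confidence in both duplicates, whether higher or lower; inconclusive means differs from solvent controls in only one of two duplicates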
An asterisk follows results filed as active. This is a sample that favours compounds with a hit; in the whole collection about 5.1% have one here.

Screening O=C(Nc1ncc([N+](=O)[O-])s1)c1ccccc1F returned BAP1 inh inactive.
For CCN(CC(=O)NC(=O)NC1CCCCC1)Cc1nc2ccccc2c(=O)[nH]1 the results were Ecoli WT expand 9.0.
`COc1ccc(C(=O)Nc2c3c(nn2-c2ccc(C)cc2C)CSC3)cc1OC` gave BAP1 inh inactive.
COc1ccc(C2CCCN2C(=O)Nc2ccc(F)cc2)cc1OC (stereo not given) was read as Ecoli tolC 1.5, BAP1 inh inactive, M1 ag -0.0897, M1 antagonist 0.569 and Hsp90 block -1.0.
For NC(=O)c1cccc(N=Cc2ccc([N+](=O)[O-])o2)c1 the results were BAP1 inh inactive.
Screening O=C(c1c(Cl)cccc1Cl)N1CCN(c2ccccn2)CC1 returned Ecoli tolC 0.2, BAP1 inh inactive, Ecoli WT expand 6.0, M1 ag 0.514, M1 antagonist -0.168 and Hsp90 block 0.8.
For Cc1cccc(N2CCN(C(=O)C3CCN(S(=O)(=O)c4cccc5nsnc45)CC3)CC2C)c1 (stereo not given) the results were Ecoli tolC 16.1, BAP1 inh inactive, Ecoli WT expand -4.0, M1 ag 16.1*, M1 antagonist -2.04, Hsp90 block -4.0, M1 agonist conf -32.8* and M4 agonist ctr -87.7.
COc1cc(/C=c2\s/c(=C(/C#N)C(=O)N3CCCC3)n(-c3ccccc3)c2=O)ccc1O was read as Ecoli tolC 5.8, BAP1 inh inactive, Ecoli WT expand -9.0, M1 ag 48*, M1 antagonist -0.43, Hsp90 block -11.3, M1 agonist conf 39.6 and M4 agonist ctr 43.1.
Cc1ccc(N(C(C)C(=O)N2CCC(C)CC2)S(C)(=O)=O)cc1C (stereo not given) was read as Ecoli tolC -8.4, BAP1 inh inactive, Ecoli WT expand 0.0, M1 ag 2.46*, M1 antagonist -0.159, Hsp90 block -0.1, M1 agonist conf -6.68 and M4 agonist ctr -14.9.
For CCc1cc2c(NCCC(=O)O)ncnc2s1 the results were Ecoli tolC 7.6, BAP1 inh inactive, Ecoli WT expand -5.0, M1 ag 11.4*, M1 antagonist -0.163, Hsp90 block -5.0, M1 agonist conf -8.61 and M4 agonist ctr -44.6.
Screening CCOc1ccc(N2COc3ccc4ccccc4c3C2)cc1 returned BAP1 inh inactive.
`O=C(CSc1nc2ccccc2c(=O)n1Cc1ccco1)N1CCCCCC1` gave Ecoli tolC 4.4, BAP1 inh inactive, Ecoli WT expand -15.0, M1 ag 2.05*, M1 antagonist -1.06, Hsp90 block -6.2, M1 agonist conf inconclusive and M4 agonist ctr -61.8.
For O=C(CSCc1nc2ccccc2[nH]1)N1CCN(c2cccc(Cl)c2)CC1 the results were Ecoli tolC 30.4, BAP1 inh inactive, Ecoli WT expand -5.0, M1 ag 7.96*, M1 antagonist -1.73, Hsp90 block -1.3, M1 agonist conf -21.7 and M4 agonist ctr -31.7.
`Cc1ccc(NC(=O)C2CCN(C(=O)NC3CCCCC3)CC2)cc1Cl` gave Ecoli tolC -6.2, BAP1 inh inactive, Ecoli WT expand -12.0, M1 ag -0.331, M1 antagonist 0.229 and Hsp90 block -2.0.
COC(=O)c1cc(NC(=O)C2COc3ccccc3O2)ccc1Cl (stereo not given) was read as Ecoli tolC 39.8, BAP1 inh inactive, Ecoli WT expand 4.0, M1 ag 5.72*, M1 antagonist -0.602, Hsp90 block -6.6, M1 agonist conf -17.4 and M4 agonist ctr -33.1.
`CCOC(=O)C1=C(C)NC(C)=C(C(=O)OCC)C1c1cn(-c2ccccc2)nc1-c1ccco1` gave Ecoli WT expand 1.0.
`C=CCn1cnc2c(c1=O)c1nc3ccccc3nc1n2/N=C/c1cc(OC)c(OC)c(OC)c1` gave Ecoli tolC 77.2*, BAP1 inh inactive, Ecoli WT expand 4.0, M1 ag 11.1*, M1 antagonist -2.16*, Hsp90 block -3.0, M1 agonist conf -32.7* and M4 agonist ctr -87.2.
Screening Cc1ccc(C)n1-c1ccc(-c2ccc(-n3c(C)ccc3C)cc2)cc1 returned BAP1 inh inactive.
`O=C(CCn1nc(-c2ccccc2)ccc1=O)N1CCN(c2ccccn2)CC1` gave Ecoli tolC -3.8, BAP1 inh inactive, Ecoli WT expand -1.0, M1 ag 3.92*, M1 antagonist 0.0129, Hsp90 block -4.3, M1 agonist conf -2.22 and M4 agonist ctr -22.9.
Screening COCCNc1ncnc2c1cnn2Cc1ccc(Cl)cc1 returned Ecoli tolC -2.2, BAP1 inh inactive, Ecoli WT expand -2.0, M1 ag 3.13*, M1 antagonist -0.964, Hsp90 block -3.5, M1 agonist conf inconclusive and M4 agonist ctr -44.9.
`O=C(Nc1ccc(SC(F)F)cc1)c1ccc2nccnc2c1` gave Ecoli tolC 2.8, Ecoli WT expand -5.0, M1 ag 3.84*, M1 antagonist -0.934*, Hsp90 block -6.9, M1 agonist conf -16.7 and M4 agonist ctr -2.31.
`CCC(C)(C)NC(=O)C(c1cccc(OC)c1)N(C(=O)c1ccn[nH]1)c1cccc(OC)c1` (stereo not given) gave Ecoli tolC -27.0, BAP1 inh inactive, Ecoli WT expand 10.0, M1 ag 12*, M1 antagonist -0.952, Hsp90 block 2.1, M1 agonist conf -23.9* and M4 agonist ctr -68.2*.
O=C(OCC#CCSc1nnc(-c2cccc3ccccc23)o1)c1cccs1 was read as Ecoli tolC 25.1, BAP1 inh inactive, Ecoli WT expand -28.0, M1 ag 18.3*, M1 antagonist -1.14, Hsp90 block -9.3, M1 agonist conf inconclusive and M4 agonist ctr -29.9.
`c1ccc(CCNc2c3c(nc4ccccc24)CCC3)cc1` gave BAP1 inh inactive.
`O=C1CN(C(=O)c2ccc(Br)o2)C(c2ccc(F)cc2)c2cc(Cl)ccc2N1` (stereo not given) gave Ecoli tolC 26.5, BAP1 inh inactive, Ecoli WT expand -18.0, M1 ag 2.82*, M1 antagonist -0.845, Hsp90 block 0.1, M1 agonist conf -14.6 and M4 agonist ctr inconclusive.
Screening CCc1nnc(NC(=O)c2ccc(S(=O)(=O)N3CCCCC3C)cc2)s1 (stereo not given) returned Ecoli tolC 2.4, BAP1 inh inactive, Ecoli WT expand -3.0, M1 ag -0.283, M1 antagonist -0.112 and Hsp90 block 1.3.
For CC1=C(C)CC(C(=O)Nc2ccc(S(=O)(=O)N3CCOCC3)cc2)C(C(=O)O)C1 (stereo not given) the results were BAP1 inh inactive.
Cc1cccc(NC(=O)C2CC3CCCC(C2)C3=O)c1 (stereo not given) was read as BAP1 inh inactive.
Screening C=C1c2cc(OC)ccc2NC(=O)N1CC returned Ecoli tolC -11.8, BAP1 inh inactive, Ecoli WT expand -6.0, M1 ag 8.22*, M1 antagonist 0.0689, Hsp90 block -8.1, M1 agonist conf 70.8* and M4 agonist ctr 11.1.

Source: PubChem BioAssay (several laboratories)
